# Experimental data from ChEMBL document CHEMBL1134474, “Synthesis and biological evaluation of novel A-ring modified hexacyclic camptothecin analogues” (J Med Chem, 2001).
# Experiments:
# [1] = target: Acetylcholinesterase (Homo sapiens) (UniProt P22303); assay: Percent inhibition of acetylcholinesterase using ATCh1 as a substrate; set-up: concentration or dose not given beside the values; details: concentration not given here
# Summary of the method: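 AChE (0.05 unit) with 10 mM DTNB and compound at 2 µM in 0.1 M potassium phosphate pH 8.0, preincubated 15 min at 37 °C. Reaction started with 85 µM acetylthiocholine iodide, 15 min at 37 °C. Absorbance at 412 nm, expressed as percent of colour without compound. Three or more determinations.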
# [2] = test system: SK-OV-3; assay: In Vitro cytotoxicity against human ovarian cancer cell line (SK-OV-3); type: functional, cell-based
# Summary of the method: (§1)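 Cells grown in RPMI 1640 with 10% heat-inactivated FBS and penicillin-streptomycin, at 37 °C under 5% CO2. Seeding density set per line from growth curves. Eight concentrations diluted from DMSO stock, 4 days exposure. MTT added for 4 h, formazan dissolved in DMSO, absorbance at 550 nm. […] Three or more determinations.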
# [3] = test system: MKN-45; assay: In Vitro cytotoxicity against human stomach cancer cell line (MKN45); type: functional, cell-based; summary of the method: as §1
# [4] = test system: SK-BR-3; assay: In Vitro cytotoxicity against human breast cancer cell line (SK-BR-3); type: functional, cell-based; summary of the method: as §1
# [5] = target: T1, DNA topoisomerase 1 (Mus musculus, UniProt Q04750); assay: Average concentration to cause 50% inhibition of topo 1 using the cleavable complex assay
# T1 sequence (Q04750 whole entry): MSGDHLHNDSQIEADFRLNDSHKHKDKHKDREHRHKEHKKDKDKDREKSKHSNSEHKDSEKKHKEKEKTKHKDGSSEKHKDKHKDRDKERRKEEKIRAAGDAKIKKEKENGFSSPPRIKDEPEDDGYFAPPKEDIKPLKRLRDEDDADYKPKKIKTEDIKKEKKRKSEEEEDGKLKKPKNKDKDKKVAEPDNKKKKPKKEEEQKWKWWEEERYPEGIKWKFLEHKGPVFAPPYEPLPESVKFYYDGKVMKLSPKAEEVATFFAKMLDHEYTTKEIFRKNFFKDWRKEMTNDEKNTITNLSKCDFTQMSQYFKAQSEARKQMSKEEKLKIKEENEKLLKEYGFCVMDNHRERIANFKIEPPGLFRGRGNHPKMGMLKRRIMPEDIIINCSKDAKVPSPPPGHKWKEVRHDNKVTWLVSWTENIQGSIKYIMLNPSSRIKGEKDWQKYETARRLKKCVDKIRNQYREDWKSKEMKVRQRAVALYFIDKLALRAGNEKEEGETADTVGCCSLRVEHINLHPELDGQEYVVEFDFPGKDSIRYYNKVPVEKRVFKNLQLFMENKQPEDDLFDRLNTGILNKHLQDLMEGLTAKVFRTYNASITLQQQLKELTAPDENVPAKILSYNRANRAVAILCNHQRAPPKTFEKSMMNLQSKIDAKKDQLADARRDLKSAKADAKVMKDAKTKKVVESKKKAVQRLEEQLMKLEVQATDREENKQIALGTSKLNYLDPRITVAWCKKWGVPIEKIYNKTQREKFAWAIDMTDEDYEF
# [6] = test system: A549; assay: In Vitro cytotoxicity against human lung cancer cell line (A549); type: functional, cell-based; summary of the method: as §1
# [7] = test system: NCI-H128; assay: In Vitro cytotoxicity against human lung cancer cell line (H128); type: functional, cell-based; summary of the method: as §1
# [8] = test system: WiDr; assay: In Vitro cytotoxicity against human colon cancer cell line (WiDr); type: functional, cell-based; summary of the method: as §1
# [9] = Relative tumor growth (RTG), calculated by dividing MTW28 by that on day 0 (MTW0) against WiDr xenografts in nude mice at a dose of 10 umol/kg; type: functional, Mus musculus
# Summary of the method: (§2)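 Treatment started about 3 weeks after transplant, at tumor weight 100 to 200 mg. 12 mice per group. Suspended in 0.5% CMC aqueous solution, given i.p. q4d×8 at 10 µmol/kg per injection. Calipers, V = 1/2 × a × b2. Read-outs on day 28: MTW, RTG (MTW28/MTW0), IR = (1 − RTG treated/RTG control) × 100. PR means 50% or greater regression.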
# [10] = Percentage of complete regression (CR) against WiDr xenografts in nude mice at a dose of 10 umol/kg; type: functional, Mus musculus; summary of the method: as §2
# [11] = Antitumor activity against MTW0 WiDr xenografts in nude mice at a dose of 10 umol/kg; type: functional, Mus musculus; summary of the method: as §2
# [12] = Percentage of inhibition rate (IR) against WiDr xenografts in nude mice at a dose of 10 umol/kg; type: functional, Mus musculus; summary of the method: as §2
# [13] = Antitumor activity against MTW28 WiDr xenografts in nude mice at a dose of 10 umol/kg; type: functional, Mus musculus; summary of the method: as §2
# [14] = Percentage of 50% or greater regression (PR) against WiDr xenografts in nude mice at a dose of 10 umol/kg; type: functional, Mus musculus; summary of the method: as §2
# Sequence of Acetylcholinesterase (Homo sapiens) (P22303 whole entry): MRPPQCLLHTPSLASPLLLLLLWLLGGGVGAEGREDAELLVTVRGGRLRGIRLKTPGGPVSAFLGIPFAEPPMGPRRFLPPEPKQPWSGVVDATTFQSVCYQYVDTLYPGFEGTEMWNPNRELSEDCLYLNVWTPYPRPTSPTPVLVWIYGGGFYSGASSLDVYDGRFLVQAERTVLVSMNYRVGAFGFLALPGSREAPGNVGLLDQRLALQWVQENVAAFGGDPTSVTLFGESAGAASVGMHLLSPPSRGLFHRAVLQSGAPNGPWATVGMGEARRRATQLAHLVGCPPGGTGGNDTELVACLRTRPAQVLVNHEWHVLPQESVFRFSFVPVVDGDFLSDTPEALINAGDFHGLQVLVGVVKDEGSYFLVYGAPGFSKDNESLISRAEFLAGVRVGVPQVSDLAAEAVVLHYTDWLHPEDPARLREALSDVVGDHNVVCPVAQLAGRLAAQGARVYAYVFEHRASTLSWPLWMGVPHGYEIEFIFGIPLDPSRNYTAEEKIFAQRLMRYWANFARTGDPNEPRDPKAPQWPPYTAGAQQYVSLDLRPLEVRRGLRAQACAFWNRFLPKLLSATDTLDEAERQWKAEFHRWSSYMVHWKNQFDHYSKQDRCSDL
Compound,inhibition [1] [%],IC50 [2] [µM],IC50 [3] [µM],IC50 [4] [µM],IC50 [5] [µM],IC50 [6] [µM],IC50 [7] [µM],IC50 [8] [µM],RTG [9],CR [10] [%],Activity [11] [mg],IR [12] [%],Activity [13] [mg],PR [14] [%]
CC[C@@]1(O)C(=O)OCc2c1cc1n(c2=O)Cc2cc3ccccc3nc2-1 [CAMPTOTHECIN],23,0.02,0.017,0.02,40,0.014,0.018,0.017,,,,,,
CC[C@@]1(O)C(=O)OCc2c1cc1n(c2=O)Cc2cc3c4c(ccc3nc2-1)OCCN4,13,0.028,0.02,0.019,41,0.023,0.013,0.023,,,,,,
CC[C@@]1(O)C(=O)OCc2c1cc1n(c2=O)Cc2cc3c4c(cc(CN(C)C)c3nc2-1)OCCN4,,8.63,9.57,,,8.07,8.5,3.19,,,,,,
CC[C@@]1(O)C(=O)OCc2c1cc1n(c2=O)Cc2cc3c4c(cc(CN5CCOCC5)c3nc2-1)OCCN4,,10.6,15.4,,,9.59,7.44,5.34,,,,,,
CCc1c2c(nc3ccc4c(c13)NCCO4)-c1cc3c(c(=O)n1C2)COC(=O)[C@]3(O)CC,12,0.014,0.02,0.013,5,0.014,0.007,0.016,0.12,75,176,98.6,21,25
CC[C@@]1(O)C(=O)OCc2c1cc1n(c2=O)Cc2cc3c(CN(C)C)c(O)ccc3nc2-1 [TOPOTECAN],20,0.048,0.038,0.026,,0.054,0.031,0.056,,,,,,
CCN1CCOc2ccc3nc4c(cc3c21)Cn1c-4cc2c(c1=O)COC(=O)[C@]2(O)CC,9,0.019,0.019,0.016,12,0.017,0.013,0.021,,,,,,
CC[C@@]1(O)C(=O)OCc2c1cc1n(c2=O)Cc2cc3c4c(ccc3nc2-1)OCCN4CCN,17,0.533,0.536,0.417,133,0.507,0.174,0.415,,,,,,
CCc1c2c(nc3ccc4c(c13)N(C)CCO4)-c1cc3c(c(=O)n1C2)COC(=O)[C@]3(O)CC,19,0.142,0.152,0.107,1600,0.085,0.076,0.135,,,,,,
CCc1c2c(nc3ccc(O)cc13)-c1cc3c(c(=O)n1C2)COC(=O)[C@]3(O)CC [7-ETHYL-10-HYDROXYCAMPTOTHECIN],13,0.011,0.008,0.004,4,0.016,0.006,0.014,0.15,75,177,98.2,27,8
CC[C@@]1(O)C(=O)OCc2c1cc1n(c2=O)Cc2cc3c4c(ccc3nc2-1)OCCN4C,14,0.026,0.019,0.025,21,0.021,0.01,0.023,,,,,,
CC[C@@]1(O)C(=O)OCc2c1cc1n(c2=O)Cc2cc3c4c(ccc3nc2-1)OCCN4CC#N,20,0.032,0.04,0.017,16,0.037,0.014,0.03,,,,,,
